ChEMBL document CHEMBL1128718, “2-Substituted penems with amino acid-related side chains: synthesis and antibacterial activity of a new series of beta-lactam antibiotics” (1995)

Experiments:
Assay type in all cases: functional
Enterococcus faecalis [1] = experiment: In Vitro Anti Bacterial Activity (MIC90) against 90% of tested clinical Isolates of Enterococcus faecalis(47)
Summary of the method: (§1)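 Over 500 clinical isolates tested in total; the line gives the isolate count. MIC90 for aerobes by dilution in Mueller Hinton 2 medium, inoculum 10⁴ cells/mL, incubated 24 h at 37 °C.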

Aeromonas = experiment: In Vitro Anti Bacterial Activity (MIC90) against 90% of tested clinical Isolates of Aeromonas species(21); summary of the method: as §1
Escherichia coli [2] = experiment: In Vitro antibacterial activity against (Ec) Escherichia coli ATCC 25922
Summary of the method: (§2)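 Panel of standard ATCC strains plus modified strains: methicillin-resistant, hyperpermeable, β-lactamase-producing (TEM1, TEM2, SHV) and β-lactamase-lacking. MIC determined in Mueller Hinton 2 medium, inoculum 10⁴ cells/mL, incubated 24 h at 37 °C.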

Pseudomonas aeruginosa [3] = experiment: In Vitro antibacterial activity against (Pa G242) hyperpermeable Pseudomonas aeruginosa strain; summary of the method: as §2
Escherichia coli [4] = experiment: In Vitro antibacterial activity against (Ec L) Escherichia coli […] strain; summary of the method: as §2
Staphylococcus aureus [5] = experiment: In Vitro Anti Bacterial Activity (MIC90) against 90% of tested clinical Isolates of Staphylococcus aureus MS (6); summary of the method: as §1
Klebsiella aerogenes = experiment: In Vitro Anti Bacterial Activity (MIC90) against 90% of tested clinical Isolates of Enterobacter aerogenes(19); summary of the method: as §1
Enterococcus faecium = experiment: In Vitro Anti Bacterial Activity (MIC90) against 90% of tested clinical Isolates of Enterococcus faecium(47); summary of the method: as §1
Streptococcus pneumoniae = experiment: In Vitro Anti Bacterial Activity (MIC90) against 90% of tested clinical Isolates of Streptococcus pneumoniae (23)
Bacteroides fragilis = experiment: In Vitro Anti Bacterial Activity (MIC90) against 90% of tested clinical Isolates of Bacteroides fragilis(15)
Summary of the method: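 Anaerobic clinical isolates. MIC90 by dilution in Wilkins-Chalgren agar, inoculum 10⁵ cells/mL, incubated 24–48 h at 37 °C.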

Pseudomonas aeruginosa [6] = experiment: In Vitro antibacterial activity against (Pa) Pseudomonas aeruginosa ATCC 27853; summary of the method: as §2
[7] = tested on: Acinetobacter calcoaceticus subsp. anitratus; experiment: In Vitro Anti Bacterial Activity (MIC90) against 90% of tested clinical Isolates of Acinetobacter anitratus(20); summary of the method: as §1
Staphylococcus aureus [8] = experiment: In vitro antibacterial activity against Sa(II) Staphylococcus aureus ATCC 25923; summary of the method: as §2
Moraxella catarrhalis = experiment: In Vitro Anti Bacterial Activity (MIC90) against 90% of tested clinical Isolates of Branhamella catarrhalis(27)
Streptococcus pyogenes = experiment: In Vitro Anti Bacterial Activity (MIC90) against 90% of tested clinical Isolates of Streptococcus pyogenes(31)
Staphylococcus aureus [9] = experiment: In vitro antibacterial activity against Sa(I) Staphylococcus aureus ATCC 29213
Summary of the method: (§3)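 MIC was determined in Mueller Hinton 2 medium with an inoculum of 10⁴ cells/mL and incubation for 24 h at 37 °C. Strains: Sa(I) is S. aureus ATCC 29213; Sa MR(I) is a heterogeneous methicillin-resistant S. aureus; Sa MR(II) is a homogeneous methicillin-resistant S. aureus.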

[10] = tested on: Stenotrophomonas maltophilia; experiment: In Vitro Anti Bacterial Activity (MIC90) against 90% of tested clinical Isolates of Xanthomonas maltophilia(9); summary of the method: as §1
Citrobacter freundii = experiment: In Vitro Anti Bacterial Activity (MIC90) against 90% of tested clinical Isolates of Citrobacter freundii(20); summary of the method: as §1
Yersinia sp. = experiment: In Vitro Anti Bacterial Activity (MIC90) against 90% of tested clinical Isolates of Yersinia species(20); conditions: Yersinia sp. (in: enterobacteria)
Enterococcus faecalis [11] = experiment: In Vitro antibacterial activity against (Ef) Enterococcus faecalis ATCC 29212; summary of the method: as §2
Haemophilus influenzae = experiment: In Vitro Anti Bacterial Activity (MIC90) against 90% of tested clinical Isolates of Haemophilus Influenzae(21)
Summary of the method: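 Clinical isolates. MIC90 in Haemophilus Test Medium Base plus Haemophilus Test Medium Supplement, inoculum 10⁴ cells/mL, incubated 24–48 h at 37 °C.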

Listeria monocytogenes = experiment: In Vitro Anti Bacterial Activity (MIC 90) against 90% of tested clinical Isolates of Listeria monocytogenes (20); summary of the method: as §1
Escherichia coli [12] = experiment: In Vitro Anti Bacterial Activity (MIC90) against 90% of tested clinical Isolates of Escherichia coli; summary of the method: as §1
Escherichia coli [13] = experiment: In Vitro antibacterial activity against (Ec TEM1) Escherichia coli […] strain; summary of the method: as §2
Staphylococcus aureus [14] = experiment: In vitro antibacterial activity against Sa MR(II) homogeneous methicillin resistant Staphylococcus aureus; summary of the method: as §3
Pseudomonas aeruginosa [15] = experiment: In Vitro antibacterial activity against (Pa) hyperpermeable Pseudomonas aeruginosa […] strain; summary of the method: as §2
Escherichia coli [16] = experiment: In Vitro antibacterial activity against (Ec TEM2) Escherichia coli […] strain; summary of the method: as §2
Klebsiella pneumoniae = experiment: In Vitro Anti Bacterial Activity (MIC90) against 90% of tested clinical Isolates of Klebsiella pneumoniae(20); summary of the method: as §1
Staphylococcus aureus [17] = experiment: In Vitro Anti Bacterial Activity (MIC90) against 90% of tested clinical Isolates of Staphylococcus aureus MV (20)
Streptococcus agalactiae = experiment: In Vitro Anti Bacterial Activity (MIC90) against 90% of tested clinical Isolates of Streptococcus agalactiaeB(21)
Pseudomonas aeruginosa [18] = experiment: In Vitro Anti Bacterial Activity (MIC90) against 90% of tested clinical Isolates of Pseudomonas aeruginosa(11); summary of the method: as §1
Escherichia coli [19] = experiment: In Vitro antibacterial activity against (Ec DC2) hyperpermeable Escherichia coli strain; summary of the method: as §2
[20] = tested on: Staphylococcus epidermidis; experiment: In Vitro Anti Bacterial Activity (MIC90) against 90% of tested clinical Isolates of Staphylococcus epidermidis (13); summary of the method: as §1
Escherichia coli [21] = experiment: In Vitro antibacterial activity against (Ec SHV) Escherichia coli […] strain; summary of the method: as §2
Clostridium perfringens = experiment: In Vitro Anti Bacterial Activity (MIC90) against 90% of tested clinical Isolates of Clostridium perfringens(27)
Summary of the method: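 MIC90 over clinical isolates of this anaerobic species, taken from the MIC distribution. Anaerobes were tested on Wilkins-Chalgren agar with an inoculum of 10⁵ cells/mL and incubated 24–48 h at 37 °C.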

Staphylococcus aureus [22] = experiment: In vitro antibacterial activity against Sa MR(I) heterogeneous methicillin resistant Staphylococcus aureus; summary of the method: as §3

C[C@@H](O)[C@H]1C(=O)N2C(C(=O)O)=C(CN(C)[C@@H](C)C(N)=O)S[C@H]12
8 µg/mL: MIC90 (Enterococcus faecalis [1]) | MIC90 (Bacteroides fragilis) | MIC90 (Staphylococcus aureus [17])
0.5 µg/mL: MIC90 (Moraxella catarrhalis) | MIC90 (Yersinia sp.) | MIC90 (Listeria monocytogenes) | MIC (Escherichia coli [21]) | MIC90 (Clostridium perfringens)
0.06 µg/mL: MIC90 (Streptococcus pneumoniae) | MIC (Staphylococcus aureus [8]) | MIC90 (Streptococcus pyogenes) | MIC90 (Streptococcus agalactiae)
0.015 µg/mL: MIC (Staphylococcus aureus [9])
32 µg/mL: MIC90 (Klebsiella aerogenes) | MIC90 [7]
0.25 µg/mL: MIC (Escherichia coli [2]) | MIC (Pseudomonas aeruginosa [3]) | MIC (Escherichia coli [4]) | MIC90 (Escherichia coli [12]) | MIC (Escherichia coli [13]) | MIC90 [20]
> 64 µg/mL: MIC90 (Enterococcus faecium) | MIC (Pseudomonas aeruginosa [6]) | MIC90 [10] | MIC90 (Pseudomonas aeruginosa [18])
2 µg/mL: MIC90 (Aeromonas) | MIC (Staphylococcus aureus [14])
0.12 µg/mL: MIC90 (Staphylococcus aureus [5]) | MIC (Staphylococcus aureus [22])
1 µg/mL: MIC90 (Citrobacter freundii) | MIC (Pseudomonas aeruginosa [15]) | MIC (Escherichia coli [16]) | MIC90 (Klebsiella pneumoniae) | MIC (Escherichia coli [19])
4 µg/mL: MIC (Enterococcus faecalis [11]) | MIC90 (Haemophilus influenzae)
